Sampled rows, rich in hits. Any-hit rate of the full collection: about 3%.
MC4R ag barr = MC4R agonists recruiting beta-arrestin, primary screen, cell-based, luminescence, agonist arm of biased-ligand search | Melanocortin receptor 4 (Homo sapiens), P32245 | U2OS MC4R beta-arrestin complementation; percent of melanotan II response, DMSO zero | 360,000 compounds, 0.98% hits | activation, % at 8.9 µM | AID 540308, 2011;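 active means activation above a per-plate cutoff, the mean activation of sample wells on that plate plus 3 SD, cut at about 8% in these data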
Target sequence (P32245 whole entry, looked up): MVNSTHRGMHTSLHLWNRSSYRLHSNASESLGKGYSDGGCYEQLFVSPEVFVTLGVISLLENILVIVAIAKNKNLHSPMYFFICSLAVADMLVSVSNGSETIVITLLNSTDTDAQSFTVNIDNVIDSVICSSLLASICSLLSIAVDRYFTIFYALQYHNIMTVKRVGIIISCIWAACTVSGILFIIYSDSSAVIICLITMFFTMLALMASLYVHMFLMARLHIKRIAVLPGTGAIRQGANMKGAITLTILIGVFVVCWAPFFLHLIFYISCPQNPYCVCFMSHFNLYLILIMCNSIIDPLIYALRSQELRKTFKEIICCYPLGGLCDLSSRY
Beta2AR agonist = beta2AR agonists driving receptor internalization, primary screen, cell-based, FAP fluorogen, flow cytometry. response, % (test concentration not listed). Beta-2 adrenergic receptor (Homo sapiens), P07550. Am2.2-beta2AR cells. AID 504454, 2011. 340,000 compounds, 0.43% hits;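 active means response above a set limit, near 3 SD of response in nonfluorescent compounds, cut at about 42% in these data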
MC4R antag cAMP = MC4R antagonists of cAMP signaling, primary screen, cell-based, TR-FRET, antagonist arm of biased-ligand search. AID 540295, 2011. 360,000 compounds, 0.48% hits. inhibition, % at 6.5 µM. MC4R-expressing cells, MTII-stimulated cAMP, LANCE TR-FRET. Melanocortin receptor 4 (Homo sapiens), P32245;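 active means inhibition above its plate's cutoff, the mean of tested wells on that plate plus 3 SD, cut at about 29% in these data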;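 further: 0% = Melanotan II alone and 100% = Melanotan II plus saturating MCL0020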
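Material: human MC4R-expressing U2OS cells. Probe or stimulus: Melanotan II challenge. Dosing: 6.5 µM single dose. Times: 30-min compound, 1-h challenge, 1-h detection, room temperature. Technique: TR-FRET with Eu-cAMP and labeled anti-cAMP, 671 nm. Replication: singlicate.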
PfGluPho inh = PfG6PD enzyme inhibitors, primary screen, biochemical, fluorescence intensity, uHTS; glucose-6-phosphate dehydrogenase-6-phosphogluconolactonase (Plasmodium falciparum 3D7); PfGluPho enzyme, NADPH resazurin-diaphorase fluorescence; inhibition, % at 20 µM; 350,000 compounds, 0.78% hits; AID 504690, 2011;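 active means inhibition reaching at least a set limit at 20 µM in the primary screen, cut at about 59% in these data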;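 further: 0% = DMSO wells with substrate and 100% = DMSO wells lacking glucose-6-phosphate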
ABHD5-PLIN5 inh = ABHD5-PLIN5 interaction inhibitors, primary screen, cell lysate, split luciferase complementation, luminescence; Split G. princeps luciferase complementation, 4 h; inhibition, % at 4 µM; 360,000 compounds, 0.78% hits; AID 602281, 2012;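 active means inhibition above the mean inhibition across every tested compound plus 3 SD, cut at about 22% in these data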;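 further: 0% = DMSO only wells and the 100% control is not disclosed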
cAMP nonselect = nonselective cAMP signaling inhibitors, parental cells, counter-screen for MC4R biased antagonist project, cell-based, TR-FRET, U2OS, forskolin, triplicate; inhibition, % at 6.5 µM; shares compounds with MC4R antag cAMP; LANCE TR-FRET; 1,600 compounds, 26% hits; AID 602193, 2012;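 active means mean inhibition over triplicates above the low-control well mean plus 3 SD, set per campaign, cut at about 13% in these data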;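 further: signal is single emission at 671 nm which falls as cellular cAMP rises; 0% = forskolin-stimulated wells and 100% = buffer without forskolin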
MC4R antag conf = MC4R cAMP antagonists, retest, confirmation, cell-based, TR-FRET. 1,600 compounds, 27% hits. MC4R-expressing cells, MTII-stimulated cAMP. shares compounds with MC4R antag cAMP. inhibition, % at 6.5 µM; in the data active means inhibition above about 29%;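 further: 0% = agonist stimulated wells alone and 100% = agonist stimulated wells plus saturating reference antagonist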
Starred values were filed as active, the others as inactive; x = no result given.

SMILES	MC4R ag barr	Beta2AR agonist	MC4R antag cAMP	PfGluPho inh	ABHD5-PLIN5 inh	cAMP nonselect	MC4R antag conf
CC(C(=O)Nc1ccc(Cl)cc1)c1ncc(C(F)(F)F)cc1Cl (configuration not stated)	-0.1	-9.0	-0.1	7.7	-5.7	x	x
Fc1ccccc1CSc1nnc(-c2cnccn2)n1Cc1ccco1	0.9	-2.2	10.7	10.8	-0.2	x	x
Cc1ccc(C(=O)NCC(=O)OCC(=O)Nc2ccc(Cl)cc2C(F)(F)F)cc1C	3.6	0.0	28.8*	12.6	2.7	6.3	17.6
CN(CC1CCCN(CCc2ccc(Cl)cc2)C1)C(=O)c1ccco1 (configuration not stated)	1.2	8.6	3.5	25.8	0.5	x	x
Cc1ccc([C@H]2N[C@]3(CCCN(Cc4ccc(C(F)(F)F)cc4)C3=O)[C@H]3C(=O)N(C)C(=O)[C@@H]23)cc1	1.2	x	16.9	1.1	-10.3	x	x
COc1ccc(C2=NOC3(CC(=O)N(c4ccc(F)cc4)C3=O)C2)cc1 (configuration not stated)	1.7	7.6	29.3*	15.5	5.9	1.8	-5.9
CC(C)C1C(C#N)=C(N)Oc2n[nH]c(-c3cccs3)c21 (configuration not stated)	-0.8	-15.2	0.3	-1.7	0.3	x	x
O=C(c1cccs1)N(Cc1nc2sc3c(c2c(=O)[nH]1)CCCC3)C1CCCC1	4.5	0.5	30.1*	6.4	2.5	-14.5	-28.3
CC(=O)Oc1ccc2nc(-c3ccc(Br)o3)oc(=O)c2c1	1.4	10.3	32.0*	-14.0	-8.3	6.1	36.2*
CC(C)(C)c1ccc(C(=O)NC(=S)Nc2ccc(N3CCOCC3)cc2)cc1	1.4	-3.5	5.6	11.7	4.2	x	x
CC1CCN(C(=O)Cn2cnc3c(cnn3C(C)(C)C)c2=O)CC1	3.3	-2.7	36.0*	-9.9	-2.1	-3.5	0.6
CCCC(=O)OCC(=O)Nc1ccccc1Sc1ccccc1	-1.2	-0.9	18.8	8.9	6.4	x	x
O=C(c1nc2ccccn2c1CNCCn1ccc2ccccc21)N1CCOCC1	3.8	-1.1	32.5*	-11.2	2.5	-9.7	-21.2
O=C(CN1CCNCC1)N1CCOCC1	x	x	x	x	10.1	x	x
Cn1c(=O)c2c(nc(Sc3n[nH]c(N)n3)n2Cc2ccccc2Cl)n(C)c1=O	1.4	-9.7	29.1*	-14.1	-5.3	-0.2	-4.0
Fc1ccc(-c2onc3ccc(C4OCCO4)cc23)cc1	2.3	37.1	-3.9	-8.3	6.4	x	x
CCNC(=O)Cn1cc(C(F)(F)F)cc(Cl)c1=O	-1.5	-0.6	30.3*	-8.9	-2.0	-0.6	-1.5
CC(C)(C)OC(=O)NCc1ccc(NC(=O)c2nc[nH]c2C(=O)N[C@@H](Cc2ccccc2)C(=O)OCc2ccccc2)cc1	94.6*	23.5	62.8*	14.9	-12.2	-5.1	36.1*
Cc1ccc(S(=O)(=O)N2CCOCC2)cc1NC(=O)CSc1ccc(Cl)cc1	-0.7	-3.2	14.1	-0.3	-8.0	x	x
COc1ccc(-c2nnc3n2N=C(C)CS3)cc1	-0.6	4.3	7.7	-13.0	-1.0	x	x
COc1ccc(CC(NC(C)=O)C(=O)NC2CCN(S(=O)(=O)c3ccc(NC(C)=O)cc3)CC2)cc1 (configuration not stated)	0.6	6.4	-7.6	-17.2	10.1	x	x
CCCc1cc(C(=O)N2CCCC(Nc3ccc(C)c(C)c3)C2)n(C)n1 (configuration not stated)	0.7	-0.1	2.7	-4.8	-4.0	x	x
O=c1c2c(-c3cccs3)csc2[nH]c(=S)n1-c1ccccc1	-1.3	5.1	31.4*	-12.1	-13.3	17.7*	33.5*
O=C(c1c(F)c(F)c(F)c(F)c1F)N1CCc2ccccc21	-0.8	4.2	33.5*	-5.3	2.7	16.9*	26.7
O=c1c(Cc2c(F)cccc2Cl)c(O)ccn1CCCN1CCOCC1	0.9	12.5	30.5*	2.4	3.0	-7.1	-20.0
SMILES	MC4R ag barr	Beta2AR agonist	MC4R antag cAMP	PfGluPho inh	ABHD5-PLIN5 inh	cAMP nonselect	MC4R antag conf
COC(=O)CSc1nnc(-c2ccc(NS(=O)(=O)c3ccccc3)cc2)o1	0.4	26.8	67.9*	-10.8	-1.5	11.8	37.1*
Cc1ccccc1NC(=O)c1ccc(N/N=C/c2ccccc2O)c([N+](=O)[O-])c1	-1.4	-5.2	1.3	-6.4	0.2	x	x
O=C1ON=C(c2cccc([N+](=O)[O-])c2)/C1=C/c1ccc(O)cc1	1.2	53.1*	37.6*	-12.2	1.7	3.6	7.9
CNC(=O)NC(=O)CSc1nc(-c2cccs2)c(C#N)c(=O)[nH]1	-0.8	-1.4	121.3*	-5.4	8.3	86.7*	153.5*
CCCCn1c(SCC(=O)N2CCCC2)nnc1-c1ccccc1	-1.7	-3.7	0.3	-3.2	-8.2	x	x
CCCCn1c(N)c(N(CC(C)C)C(=O)c2cc(-c3ccncc3)nc3ccccc23)c(=O)[nH]c1=O	-1.5	0.1	-2.2	8.8	9.9	x	x
COc1ccc(/C=N/NC(=O)CCn2c3ccccc3c3ccccc32)cc1OC	1.2	21.6	29.2*	7.0	3.8	-3.6	-17.7
COc1ccccc1NCC(=O)N/N=C(\C)c1cccs1	1.8	-2.3	39.8*	8.8	-7.1	2.2	10.3
N=c1c2c(-c3ccccc3)c(-c3ccccc3)n(Cc3ccccc3)c2ncn1CCCn1ccnc1	1.0	41.5	28.8*	4.9	14.4	-1.9	35.1*
CN(Cc1c(F)cccc1Cl)C(=O)c1ccc(NS(=O)(=O)c2ccc3[nH]c(=O)[nH]c3c2)cc1	1.4	-3.8	1.5	-30.1	-4.3	x	x
CC1(C(=O)NS(=O)(=O)c2cccs2)CCN1C(=O)C1CCCCC1 (configuration not stated)	-1.6	x	0.1	x	6.8	x	x
CNC(=O)C(C)c1ncc(C(F)(F)F)cc1Cl (configuration not stated)	0.6	2.4	31.1*	-5.0	-2.9	0.8	-8.1
O=S(=O)(Nc1ccc2ccccc2c1)c1ccccc1	0.9	2.4	-3.9	18.6	-4.1	x	x
COc1ccc(NC(=S)N2CCC(c3ccccc3)C2)cc1 (configuration not stated)	-0.7	-2.2	2.5	2.2	3.4	x	x

Source: PubChem BioAssay (several laboratories)
